Results: ChEMBL document CHEMBL5705885, “CYT387, a selective JAK1/JAK2 inhibitor: in vitro assessment of kinase selectivity and preclinical studies using cell lines and primary cells from polycythemia vera patients” (Leukemia, 2009)

What was measured:
[1] = biological target: Glycogen synthase kinase-3 alpha (Homo sapiens, UniProt P49840); experiment: Inhibition of GSK3alpha (unknown origin)
[2] = biological target: High affinity nerve growth factor receptor (Homo sapiens, UniProt P04629); conditions: dose 100.0 nM
[3] = biological target: Receptor tyrosine-protein kinase erbB-2 (Homo sapiens, UniProt P04626); experiment: Inhibition of ERBB2 (unknown origin)
[4] = biological target: Serine/threonine-protein kinase PLK1 (Homo sapiens, UniProt P53350); experiment: Inhibition of PLK1 (unknown origin)
[5] = biological target: Mitogen-activated protein kinase 1 (Homo sapiens, UniProt P28482); conditions: dose 100.0 nM
Insulin receptor = Insulin receptor (Homo sapiens, UniProt P06213); experiment: Inhibition of INSR (unknown origin)
BaF3 [6] = experiment: Antiproliferative activity against mouse BaF3 cells harboring TEL-JAK2 measured after 72 hrs by Alamar blue staining based analysis; type: functional, cell-based; conditions: BaF3, 72 h
Procedure, shortened: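 Murine Ba/F3 cells carrying TEL/JAK2 or TEL/JAK3 fusions, grown in DMEM with 10% fetal calf serum. Compound stocks in DMSO were diluted in culture medium. Proliferation was read by Alamar Blue after 72 h incubation at 37 °C under 5% CO2.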

[7] = biological target: G protein-coupled receptor kinase 3 (Homo sapiens, UniProt P35626); experiment: Inhibition of ADRBK2 (unknown origin)
[8] = biological target: Signal transducer and activator of transcription 5A (Homo sapiens) (UniProt P42229); experiment: Inhibition of STAT5 phosphorylation in human HEL cells by Western blot analysis; type: cell-based; conditions: dose <= 1.0 µM
Procedure, shortened: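 HEL cells were starved overnight in RPMI with 1% FCS, then exposed to compound for 2 h at 37 °C. Cells were lysed in RIPA buffer (50 mM HEPES pH 7.4, 150 mM NaCl, 1% Triton X-100, deoxycholate, 0.1% SDS) with protease and phosphatase inhibitors. Protein was quantified by Bradford assay and blots were developed by chemiluminescence. Membranes were stripped and reprobed for total STAT5.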

[9] = biological target: Calcium/calmodulin-dependent protein kinase type II subunit alpha (Homo sapiens, UniProt Q9UQM7); experiment: Inhibition of CAMK2 alpha (unknown origin)
[10] = biological target: Serine/threonine-protein kinase N1 (Homo sapiens, UniProt Q16512); experiment: Inhibition of PKN1 (unknown origin)
[11] = biological target: Tyrosine-protein kinase receptor TYRO3 (Homo sapiens) (UniProt Q06418); conditions: dose 100.0 nM
[12] = biological target: Serine/threonine-protein kinase Nek9 (Homo sapiens) (UniProt Q8TD19); conditions: dose 100.0 nM
[13] = biological target: Serine/threonine-protein kinase PLK3 (Homo sapiens, UniProt Q9H4B4); conditions: dose 100.0 nM
[14] = biological target: Serine/threonine-protein kinase PAK 4 (Homo sapiens, UniProt O96013); experiment: Inhibition of PAK4 (unknown origin)
[15] = biological target: Serine/threonine-protein kinase MARK1 (Homo sapiens, UniProt Q9P0L2); experiment: Inhibition of MARK1 (unknown origin)
[16] = biological target: Vascular endothelial growth factor receptor 1 (Homo sapiens, UniProt P17948); experiment: Inhibition of FLT1 (unknown origin)
BaF3 [17] = experiment: Antiproliferative activity against mouse BaF3 cells harboring MPLW515L measured after 72 hrs by Alamar blue staining based analysis; type: functional, cell-based; conditions: BaF3, 72 h
Procedure, shortened: (§1)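 Ba/F3 murine cells expressing JAK2V617F or MPLW515L. Compound stocks in DMSO were diluted into culture medium. After 72 h at 37 °C in 5% CO2, proliferation was quantified with the Alamar Blue assay.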

[18] = biological target: BDNF/NT-3 growth factors receptor (Homo sapiens, UniProt Q16620); experiment: Inhibition of NTRK2 (unknown origin)
[19] = biological target: Tyrosine-protein kinase Fyn (Homo sapiens, UniProt P06241); experiment: Inhibition of FYN (unknown origin)
[20] = biological target: Ribosomal protein S6 kinase alpha-5 (Homo sapiens, UniProt O75582); experiment: Inhibition of RPS6KA5 (unknown origin)
[21] = biological target: Rho-associated protein kinase 2 (Homo sapiens, UniProt O75116); conditions: dose 100.0 nM
SRSF protein kinase 3 = SRSF protein kinase 3 (Homo sapiens, UniProt Q9UPE1); experiment: Inhibition of STK23 (unknown origin)
[22] = biological target: Fibroblast growth factor receptor 3 (Homo sapiens, UniProt P22607); experiment: Inhibition of FGFR3 (unknown origin)
Ephrin type-B receptor 1 = Ephrin type-B receptor 1 (Homo sapiens, UniProt P54762); experiment: Inhibition of EPHB1 (unknown origin)
[23] = biological target: Fibroblast growth factor receptor 1 (Homo sapiens, UniProt P11362); experiment: Inhibition of FGFR1 (unknown origin)
[24] = biological target: Mitogen-activated protein kinase 8 (Homo sapiens) (UniProt P45983); conditions: dose 100.0 nM
[25] = biological target: Tyrosine-protein kinase Yes (Homo sapiens, UniProt P07947); experiment: Inhibition of YES1 (unknown origin)
[26] = biological target: Protein kinase C alpha type (Homo sapiens, UniProt P17252); experiment: Inhibition of PRKCA (unknown origin)
Activin receptor type-1B = Activin receptor type-1B (Homo sapiens, UniProt P36896); experiment: Inhibition of ACVR1B (unknown origin)
[27] = biological target: Protein-tyrosine kinase 6 (Homo sapiens, UniProt Q13882); experiment: Inhibition of PTK6 (unknown origin)
BaF3 [28] = experiment: Antiproliferative activity against mouse BaF3 cells harboring JAK2V617F mutant measured after 72 hrs by Alamar blue staining based analysis; type: functional, cell-based; conditions: BaF3, 72 h; procedure, shortened: as §1
[29] = biological target: Platelet-derived growth factor receptor alpha (Homo sapiens, UniProt P16234); experiment: Inhibition of PDGFRA (unknown origin)
[30] = biological target: Serine/threonine-protein kinase Chk1 (Homo sapiens, UniProt O14757); experiment: Inhibition of CHEK1 (unknown origin)
[31] = biological target: Testis-specific serine/threonine-protein kinase 1 (Homo sapiens) (UniProt Q9BXA7); conditions: dose 100.0 nM
[32] = biological target: Homeodomain-interacting protein kinase 4 (Homo sapiens, UniProt Q8NE63); experiment: Inhibition of HIPK4 (unknown origin)
[33] = biological target: RAF proto-oncogene serine/threonine-protein kinase (Homo sapiens, UniProt P04049, Y340D); experiment: Inhibition of RAF1 Y340D (unknown origin)
[34] = biological target: Tyrosine-protein kinase CSK (Homo sapiens, UniProt P41240); experiment: Inhibition of CSK (unknown origin)

Tyrosine-protein kinase receptor TYRO3 (Homo sapiens), sequence (Q06418 whole entry): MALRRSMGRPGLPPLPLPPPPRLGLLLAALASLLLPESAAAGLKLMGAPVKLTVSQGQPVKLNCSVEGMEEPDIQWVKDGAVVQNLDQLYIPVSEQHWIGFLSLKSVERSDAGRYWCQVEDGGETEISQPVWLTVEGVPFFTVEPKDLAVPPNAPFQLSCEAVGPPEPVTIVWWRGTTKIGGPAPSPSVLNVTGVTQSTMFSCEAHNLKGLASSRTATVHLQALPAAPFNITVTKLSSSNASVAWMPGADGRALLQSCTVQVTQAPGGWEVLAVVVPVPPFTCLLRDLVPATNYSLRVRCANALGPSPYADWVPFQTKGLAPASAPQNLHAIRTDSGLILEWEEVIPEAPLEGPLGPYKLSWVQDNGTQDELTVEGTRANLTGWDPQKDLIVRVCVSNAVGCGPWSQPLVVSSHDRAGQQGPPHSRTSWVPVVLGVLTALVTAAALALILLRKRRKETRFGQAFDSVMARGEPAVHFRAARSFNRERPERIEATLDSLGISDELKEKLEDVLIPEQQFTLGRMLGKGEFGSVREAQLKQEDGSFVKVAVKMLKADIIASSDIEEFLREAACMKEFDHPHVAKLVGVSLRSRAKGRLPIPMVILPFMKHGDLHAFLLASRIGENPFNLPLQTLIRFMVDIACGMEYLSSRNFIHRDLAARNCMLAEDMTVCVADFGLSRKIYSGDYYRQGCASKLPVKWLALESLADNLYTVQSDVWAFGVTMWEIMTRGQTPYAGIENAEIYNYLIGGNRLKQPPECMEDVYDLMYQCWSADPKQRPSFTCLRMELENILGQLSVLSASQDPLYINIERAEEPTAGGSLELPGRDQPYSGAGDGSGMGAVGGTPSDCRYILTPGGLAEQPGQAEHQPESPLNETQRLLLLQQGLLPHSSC
Tyrosine-protein kinase Yes, sequence (P07947 whole entry): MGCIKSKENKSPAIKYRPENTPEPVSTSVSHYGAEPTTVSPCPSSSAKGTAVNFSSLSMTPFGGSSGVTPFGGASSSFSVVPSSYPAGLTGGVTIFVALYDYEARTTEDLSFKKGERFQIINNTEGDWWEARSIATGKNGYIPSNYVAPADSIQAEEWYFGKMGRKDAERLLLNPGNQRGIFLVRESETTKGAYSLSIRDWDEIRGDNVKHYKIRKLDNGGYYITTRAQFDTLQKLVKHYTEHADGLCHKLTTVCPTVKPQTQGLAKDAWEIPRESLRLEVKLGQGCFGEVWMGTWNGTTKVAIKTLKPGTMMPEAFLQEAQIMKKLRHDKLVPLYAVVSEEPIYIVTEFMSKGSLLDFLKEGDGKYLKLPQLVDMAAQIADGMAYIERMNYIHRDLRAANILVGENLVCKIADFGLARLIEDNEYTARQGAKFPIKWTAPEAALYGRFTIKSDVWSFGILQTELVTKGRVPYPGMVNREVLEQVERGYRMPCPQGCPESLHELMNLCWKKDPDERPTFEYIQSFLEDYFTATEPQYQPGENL
Serine/threonine-protein kinase PAK 4, sequence (O96013 whole entry): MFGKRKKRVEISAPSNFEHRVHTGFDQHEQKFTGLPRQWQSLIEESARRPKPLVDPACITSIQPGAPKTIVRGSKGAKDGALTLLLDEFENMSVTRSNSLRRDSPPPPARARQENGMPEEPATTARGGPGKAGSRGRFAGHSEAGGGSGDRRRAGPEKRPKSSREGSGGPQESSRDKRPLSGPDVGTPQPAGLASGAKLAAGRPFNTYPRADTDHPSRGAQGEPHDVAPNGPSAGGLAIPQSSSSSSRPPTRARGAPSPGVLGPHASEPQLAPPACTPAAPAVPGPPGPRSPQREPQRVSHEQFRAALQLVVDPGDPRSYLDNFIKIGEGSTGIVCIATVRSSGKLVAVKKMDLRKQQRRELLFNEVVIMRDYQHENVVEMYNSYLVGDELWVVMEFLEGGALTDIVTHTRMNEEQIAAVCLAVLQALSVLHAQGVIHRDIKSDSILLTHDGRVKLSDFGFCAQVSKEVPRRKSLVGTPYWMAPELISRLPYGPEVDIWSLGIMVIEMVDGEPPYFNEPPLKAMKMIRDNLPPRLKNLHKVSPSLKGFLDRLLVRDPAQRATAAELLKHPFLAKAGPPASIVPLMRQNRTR
SRSF protein kinase 3, sequence (Q9UPE1 whole entry): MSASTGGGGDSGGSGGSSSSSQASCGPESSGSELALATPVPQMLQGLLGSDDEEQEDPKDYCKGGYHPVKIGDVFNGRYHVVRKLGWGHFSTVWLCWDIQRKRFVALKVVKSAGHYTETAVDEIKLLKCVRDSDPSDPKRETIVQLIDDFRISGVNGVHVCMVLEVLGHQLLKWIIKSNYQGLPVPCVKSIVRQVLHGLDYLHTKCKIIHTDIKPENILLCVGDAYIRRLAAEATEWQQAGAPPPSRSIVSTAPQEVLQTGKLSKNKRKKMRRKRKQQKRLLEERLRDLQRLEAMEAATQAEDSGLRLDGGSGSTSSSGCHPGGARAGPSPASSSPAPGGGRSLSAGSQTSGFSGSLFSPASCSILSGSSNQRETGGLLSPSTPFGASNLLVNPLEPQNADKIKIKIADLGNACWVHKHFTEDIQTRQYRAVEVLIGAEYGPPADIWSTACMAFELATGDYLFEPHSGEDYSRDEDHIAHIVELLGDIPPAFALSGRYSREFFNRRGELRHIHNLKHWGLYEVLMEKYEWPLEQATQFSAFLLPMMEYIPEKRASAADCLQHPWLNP
Insulin receptor, sequence (P06213 28-758 limits assumed): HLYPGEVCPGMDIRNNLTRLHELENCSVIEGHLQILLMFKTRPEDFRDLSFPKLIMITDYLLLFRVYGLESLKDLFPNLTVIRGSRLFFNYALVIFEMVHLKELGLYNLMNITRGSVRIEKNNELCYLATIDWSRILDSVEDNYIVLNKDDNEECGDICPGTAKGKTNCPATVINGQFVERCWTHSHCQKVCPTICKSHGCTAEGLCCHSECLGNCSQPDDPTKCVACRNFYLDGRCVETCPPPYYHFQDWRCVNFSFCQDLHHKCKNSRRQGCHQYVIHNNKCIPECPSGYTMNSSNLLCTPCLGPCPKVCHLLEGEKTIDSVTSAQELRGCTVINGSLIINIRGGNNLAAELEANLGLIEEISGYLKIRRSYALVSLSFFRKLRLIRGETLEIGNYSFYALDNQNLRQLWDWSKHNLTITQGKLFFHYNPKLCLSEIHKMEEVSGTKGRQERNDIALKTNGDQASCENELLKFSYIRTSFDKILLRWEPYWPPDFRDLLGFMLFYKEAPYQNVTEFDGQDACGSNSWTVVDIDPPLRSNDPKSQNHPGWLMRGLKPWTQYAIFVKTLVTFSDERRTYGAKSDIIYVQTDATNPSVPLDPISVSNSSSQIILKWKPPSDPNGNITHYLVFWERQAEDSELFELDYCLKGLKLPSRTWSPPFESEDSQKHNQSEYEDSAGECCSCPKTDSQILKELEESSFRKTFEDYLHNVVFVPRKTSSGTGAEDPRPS
Insulin receptor, sequence (P06213 763-1382 limits assumed): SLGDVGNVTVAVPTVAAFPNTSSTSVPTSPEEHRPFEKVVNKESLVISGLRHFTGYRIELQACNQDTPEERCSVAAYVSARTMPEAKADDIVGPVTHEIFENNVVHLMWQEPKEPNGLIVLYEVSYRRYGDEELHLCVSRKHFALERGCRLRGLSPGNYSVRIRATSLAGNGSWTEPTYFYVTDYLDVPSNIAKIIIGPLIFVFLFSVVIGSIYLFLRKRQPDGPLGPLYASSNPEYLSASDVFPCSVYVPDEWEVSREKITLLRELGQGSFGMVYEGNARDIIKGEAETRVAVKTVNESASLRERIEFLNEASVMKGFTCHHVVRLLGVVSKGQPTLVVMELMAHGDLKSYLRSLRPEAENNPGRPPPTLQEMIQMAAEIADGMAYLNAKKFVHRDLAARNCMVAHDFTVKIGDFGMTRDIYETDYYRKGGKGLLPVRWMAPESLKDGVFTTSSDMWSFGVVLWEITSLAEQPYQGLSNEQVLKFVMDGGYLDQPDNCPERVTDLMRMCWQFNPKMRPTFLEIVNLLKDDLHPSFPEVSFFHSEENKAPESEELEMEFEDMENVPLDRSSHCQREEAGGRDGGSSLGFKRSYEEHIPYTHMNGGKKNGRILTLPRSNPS
Mitogen-activated protein kinase 1, sequence (P28482 whole entry): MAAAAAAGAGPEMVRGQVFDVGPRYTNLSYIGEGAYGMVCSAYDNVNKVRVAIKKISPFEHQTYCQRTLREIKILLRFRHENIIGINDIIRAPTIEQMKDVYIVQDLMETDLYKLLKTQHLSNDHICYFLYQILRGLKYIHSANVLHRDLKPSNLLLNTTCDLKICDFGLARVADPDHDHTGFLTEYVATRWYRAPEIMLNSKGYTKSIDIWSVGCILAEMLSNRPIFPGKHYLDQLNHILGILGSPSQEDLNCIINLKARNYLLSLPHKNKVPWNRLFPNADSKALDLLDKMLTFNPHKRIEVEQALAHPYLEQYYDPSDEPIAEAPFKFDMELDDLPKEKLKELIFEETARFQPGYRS

IC50 [1]: > 1000 nM
inhibition [2]: < 50%
IC50 [3]: > 1000 nM
IC50 [4]: > 1000 nM
inhibition [5]: < 50%
IC50 (Insulin receptor): > 1000 nM
IC50 (BaF3 [6]): 724 nM
IC50 [7]: > 1000 nM
inhibition [8]: Dose-Dependent Effect
IC50 [9]: > 1000 nM
IC50 [10]: < 1000 nM
inhibition [11]: < 50%
inhibition [13]: < 50%
IC50 [14]: < 1000 nM
IC50 [15]: < 1000 nM
IC50 [16]: > 1000 nM
IC50 (BaF3 [17]): 200 nM
IC50 [18]: < 1000 nM
IC50 [19]: > 1000 nM
IC50 [20]: > 1000 nM
inhibition [21]: > 50%
IC50 (SRSF protein kinase 3): > 1000 nM
IC50 [22]: > 1000 nM
IC50 (Ephrin type-B receptor 1): < 1000 nM
IC50 [23]: > 1000 nM
inhibition [24]: > 50%
IC50 [25]: > 1000 nM
IC50 [26]: > 1000 nM
IC50 (Activin receptor type-1B): < 1000 nM
IC50 [27]: > 1000 nM
IC50 (BaF3 [28]): 1500 nM
IC50 [29]: < 1000 nM
IC50 [30]: > 1000 nM
inhibition [31]: < 50%
IC50 [32]: < 1000 nM
IC50 [33]: < 1000 nM
IC50 [34]: > 1000 nM
SMILES: N#CCNC(=O)c1ccc(-c2ccnc(Nc3ccc(N4CCOCC4)cc3)n2)cc1 [MOMELOTINIB]
inhibition [12]: < 50%
